Data published in ChEMBL document CHEMBL1135836, “Cyclodextrin-derived host molecules as reversal agents for the neuromuscular blocker rocuronium bromide: synthesis and structure-activity relationships” (J Med Chem, 2002).
pEC50: −log10 of the molar value. Values belong to the compound of their own block, whether it stands above or below them.

How the values were obtained:
Assay type in all cases: functional
Felis catus [1] = experiment: Percentage of maximum change in blood pressure in anesthetized cat dosed at 0.2 umol/kg (by bolus injection)
Procedure, shortened: (§1)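 Anaesthetized cats, left for 1 h after surgery to stabilize. Tibialis anterior twitch was evoked via the sciatic nerve with supramaximal 0.25 ms pulses at 0.1 Hz. Rocuronium in phosphate buffer (pH 4) was infused continuously (10.24 ± 1.31 nmol kg-1 min-1). Increasing doses of agent in saline were then given as iv boluses while mean arterial blood pressure and heart rate were recorded; means of three independent experiments.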

Felis catus [2] = experiment: Percentage of maximum change in blood pressure in anesthetized cat dosed at 0.4 umol/kg (by bolus injection); procedure, shortened: as §1
Felis catus [3] = experiment: Percentage of maximum change in blood pressure in anesthetized cat dosed at 0.6 umol/kg (by bolus injection); procedure, shortened: as §1
Felis catus [4] = experiment: Percentage of maximum change in blood pressure in anesthetized cat dosed at 0.8 umol/kg (by bolus injection); procedure, shortened: as §1
Felis catus [5] = experiment: % of maximum change of decrease in HR by vagal stimulation in anesthetized cat at 0.2umol/kg, by bolus injection
Felis catus [6] = experiment: % of maximum change of decrease in HR by vagal stimulation in anesthetized cat at 0.4umol/kg, by bolus injection
Cavia porcellus [7] = experiment: In vivo reversal activity versus ~90% block by rocuronium in guinea pig
Procedure, shortened: (§2)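 Male Dunkin-Hartley guinea pigs (600-900 g), anaesthetized ip with pentobarbitone 10 mg/kg plus urethane 1000 mg/kg, tracheotomized and ventilated. Continuous iv rocuronium infusion (~10 nmol kg-1 min-1) was raised to a steady 85-90% block. Increasing iv doses of agent were given cumulatively. ED50 = 50% recovery versus preblock twitch, by regression. Mean ± SEM of at least two experiments, or one.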

Felis catus [8] = experiment: Percentage of maximum change in blood pressure in anesthetized cat dosed at 1.0 umol/kg (by bolus injection); procedure, shortened: as §1
Felis catus [9] = experiment: Percentage of maximum change in blood pressure in anesthetized cat dosed at 1.2 umol/kg (by bolus injection); procedure, shortened: as §1
Felis catus [10] = experiment: Percentage of maximum change in blood pressure in anesthetized cat dosed at 1.4 umol/kg (by bolus injection); procedure, shortened: as §1
Felis catus [11] = experiment: Percentage of maximum change in blood pressure in anesthetized cat dosed at 1.6 umol/kg (by bolus injection); procedure, shortened: as §1
Felis catus [12] = experiment: % of maximum change of increase in contraction of nictitating membrane in anesthetized cat at 0.2umol/kg, by bolus injection
Felis catus [13] = experiment: % of maximum change of increase in contraction of nictitating membrane in anesthetized cat at 0.6umol/kg, by bolus injection
Felis catus [14] = experiment: % of maximum change of increase in contraction of nictitating membrane in anesthetized cat at 0.8umol/kg, by bolus injection
Felis catus [15] = experiment: % of maximum change of increase in contraction of nictitating membrane in anesthetized cat at 1.0umol/kg, by bolus injection
Felis catus [16] = experiment: % of maximum change of increase in contraction of nictitating membrane in anesthetized cat at 1.2umol/kg, by bolus injection
Felis catus [17] = experiment: % of maximum change of increase in contraction of nictitating membrane in anesthetized cat at 1.4umol/kg, by bolus injection
Felis catus [18] = experiment: % of maximum change of increase in contraction of nictitating membrane in anesthetized cat at 1.6umol/kg, by bolus injection
Felis catus [19] = experiment: % of maximum change of increase in contraction of nictitating membrane in anesthetized cat at 1.8umol/kg, by bolus injection
Felis catus [20] = experiment: % of maximum change of decrease in HR by vagal stimulation in anesthetized cat at 0.6umol/kg, by bolus injection
Felis catus [21] = experiment: % of maximum change of decrease in HR by vagal stimulation in anesthetized cat at 0.8umol/kg, by bolus injection
Felis catus [22] = experiment: % of maximum change of decrease in HR by vagal stimulation in anesthetized cat at 1.0umol/kg, by bolus injection
Felis catus [23] = experiment: % of maximum change of decrease in HR by vagal stimulation in anesthetized cat at 1.2umol/kg, by bolus injection
Felis catus [24] = experiment: % of maximum change of decrease in HR by vagal stimulation in anesthetized cat at 1.4umol/kg, by bolus injection
Felis catus [25] = experiment: % of maximum change of decrease in HR by vagal stimulation in anesthetized cat at 1.6umol/kg, by bolus injection
Felis catus [26] = experiment: % of maximum change of decrease in HR by vagal stimulation in anesthetized cat at 1.8umol/kg, by bolus injection
Felis catus [27] = experiment: Percentage of maximum change of heart rate in anesthetized cat at 0.2umol/kg, by bolus injection; procedure, shortened: as §1
Felis catus [28] = experiment: Percentage of maximum change of heart rate in anesthetized cat at 0.6umol/kg, by bolus injection; procedure, shortened: as §1
Felis catus [29] = experiment: Percentage of maximum change of heart rate in anesthetized cat at 0.8umol/kg, by bolus injection; procedure, shortened: as §1
Felis catus [30] = experiment: Percentage of maximum change of heart rate in anesthetized cat at 1.0umol/kg, by bolus injection; procedure, shortened: as §1
Felis catus [31] = experiment: Percentage of maximum change of heart rate in anesthetized cat at 1.2umol/kg, by bolus injection; procedure, shortened: as §1
Felis catus [32] = experiment: Percentage of maximum change of heart rate in anesthetized cat at 1.4umol/kg, by bolus injection; procedure, shortened: as §1
Felis catus [33] = experiment: Percentage of maximum change of heart rate in anesthetized cat at 1.6umol/kg, by bolus injection; procedure, shortened: as §1
Felis catus [34] = experiment: Percentage of maximum change of heart rate in anesthetized cat at 1.8umol/kg, by bolus injection; procedure, shortened: as §1
Cavia porcellus [35] = experiment: In vivo reversal activity versus ~90% block by rocuronium in guinea pig, expressed as % of maximum reversal at 0.3 umol/kg conc.; procedure, shortened: as §2
Mus musculus [36] = species on record: Mus musculus; experiment: In vitro reversal activity versus ~90% block by rocuronium in isolated mouse hemidiaphragm, expressed as % of maximum reversal at 3.6 uM conc.
Mus musculus [37] = species on record: Mus musculus; experiment: In vitro reversal activity versus ~90% block by rocuronium in isolated mouse hemidiaphragm, expressed as effective conc.
Felis catus [38] = experiment: Percentage of maximum change of heart rate in anesthetized cat at 0.4umol/kg, by bolus injection; procedure, shortened: as §1
Felis catus [39] = experiment: Percentage of maximum change in blood pressure in anesthetized cat dosed at 1.8 umol/kg (by bolus injection); procedure, shortened: as §1
Felis catus [40] = experiment: % of maximum change of increase in contraction of nictitating membrane in anesthetized cat at 0.4umol/kg, by bolus injection
Mus musculus [41] = species on record: Mus musculus; experiment: In vitro reversal activity versus ~90% block by rocuronium in isolated mouse hemidiaphragm, expressed as % of maximum reversal at 216 uM conc.
Cavia porcellus [42] = experiment: In vivo reversal activity versus ~90% block by rocuronium in guinea pig, expressed as % of maximum reversal at 3.9 umol/kg conc.
Procedure, shortened: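 Male Dunkin-Hartley guinea pigs (600-900 g) anaesthetized ip with pentobarbitone 10 mg/kg plus urethane 1000 mg/kg, tracheotomized and artificially ventilated. Continuous iv rocuronium bromide infusion (~10 nmol kg-1 min-1) raised until steady-state twitch block of 85-90%. Increasing single iv doses of reversal agent given by a separate catheter. Max reversal is peak twitch recovery versus preblock height at highest dose tested; means ± SEM, n ≥ 2 or single experiment.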

Mus musculus [43] = species on record: Mus musculus; experiment: In vitro reversal activity versus ~90% block by rocuronium in isolated mouse hemidiaphragm, expressed as % of maximum reversal at 18 uM conc.

- pEC50 (Mus musculus [37]): 5.92
SMILES: O=C([O-])CCSCC1O[C@@H]2O[C@@H]3C(CSCCC(=O)[O-])O[C@H](O[C@@H]4C(CSCCC(=O)[O-])O[C@H](O[C@@H]5C(CSCCC(=O)[O-])O[C@H](O[C@@H]6C(CSCCC(=O)[O-])O[C@H](O[C@@H]7C(CSCCC(=O)[O-])O[C@H](O[C@@H]8C(CSCCC(=O)[O-])O[C@H](O[C@@H]9C(CSCCC(=O)[O-])O[C@H](O[C@H]1C(O)C2O)C(O)C9O)C(O)C8O)C(O)C7O)C(O)C6O)C(O)C5O)C(O)C4O)C(O)C3O.[Na+].[Na+].[Na+].[Na+].[Na+].[Na+].[Na+].[Na+] (stereo partly specified)
- BP (Felis catus [1]): -7.3 mmHg
- BP (Felis catus [2]): -6.5 mmHg
- BP (Felis catus [3]): 3.5 mmHg
- BP (Felis catus [4]): -3.3 mmHg
- Decrease (Felis catus [5]): -2.9%
- Decrease (Felis catus [6]): -6.7%
- ED50 (Cavia porcellus [7]): 0.03 µmol/kg
- BP (Felis catus [8]): -3.2 mmHg
- BP (Felis catus [9]): -3.3 mmHg
- BP (Felis catus [10]): -3.3 mmHg
- BP (Felis catus [11]): -5 mmHg
- Max change (Felis catus [12]): 0%
- Max change (Felis catus [13]): 0%
- Max change (Felis catus [14]): 3.7%
- Max change (Felis catus [15]): 8.7%
- Max change (Felis catus [16]): 3.7%
- Max change (Felis catus [17]): 3.7%
- Max change (Felis catus [18]): 3.7%
- Max change (Felis catus [19]): 12.5%
- Decrease (Felis catus [20]): -6.7%
- Decrease (Felis catus [21]): 2.2%
- Decrease (Felis catus [22]): 0%
- Decrease (Felis catus [23]): 0%
- Decrease (Felis catus [24]): 0.7%
- Decrease (Felis catus [25]): 0%
- Decrease (Felis catus [26]): 11%
- HR (Felis catus [27]): -4.1%
- HR (Felis catus [28]): -7.5 beats min-1
- HR (Felis catus [29]): -6.3 beats min-1
- HR (Felis catus [30]): -3.4 beats min-1
- HR (Felis catus [31]): -4 beats min-1
- HR (Felis catus [32]): -3.7 beats min-1
- HR (Felis catus [33]): -6.9 beats min-1
- HR (Felis catus [34]): -14.3 beats min-1
- Max reversal (Cavia porcellus [35]): 92.5%
- Max reversal (Mus musculus [36]): 95.1%
- HR (Felis catus [38]): -5.5 beats min-1
- BP (Felis catus [39]): -5 mmHg
- Max change (Felis catus [40]): 0%

- pEC50 (Mus musculus [37]): 3.64
SMILES: O=C([O-])c1ccccc1SCC1O[C@@H]2O[C@@H]3C(CSc4ccccc4C(=O)[O-])O[C@H](O[C@@H]4C(CSc5ccccc5C(=O)[O-])O[C@H](O[C@@H]5C(CSc6ccccc6C(=O)[O-])O[C@H](O[C@@H]6C(CSc7ccccc7C(=O)[O-])O[C@H](O[C@@H]7C(CSc8ccccc8C(=O)[O-])O[C@H](O[C@@H]8C(CSc9ccccc9C(=O)[O-])O[C@H](O[C@@H]9C(CSc%10ccccc%10C(=O)[O-])O[C@H](O[C@H]1C(O)C2O)C(O)C9O)C(O)C8O)C(O)C7O)C(O)C6O)C(O)C5O)C(O)C4O)C(O)C3O.[Na+].[Na+].[Na+].[Na+].[Na+].[Na+].[Na+].[Na+] (stereo partly specified)
- Max reversal (Mus musculus [41]): 42.3%

- pEC50 (Mus musculus [37]): 5.19
SMILES: OCCCCSCC1O[C@@H]2O[C@@H]3C(CSCCCCO)O[C@H](O[C@@H]4C(CSCCCCO)O[C@H](O[C@@H]5C(CSCCCCO)O[C@H](O[C@@H]6C(CSCCCCO)O[C@H](O[C@@H]7C(CSCCCCO)O[C@H](O[C@@H]8C(CSCCCCO)O[C@H](O[C@@H]9C(CSCCCCO)O[C@H](O[C@H]1C(O)C2O)C(O)C9O)C(O)C8O)C(O)C7O)C(O)C6O)C(O)C5O)C(O)C4O)C(O)C3O (stereo partly specified)
- ED50 (Cavia porcellus [7]): 3.94 µmol/kg
- Max reversal (Cavia porcellus [42]): 52.8%
- Max reversal (Mus musculus [43]): 78.9%
